From PubChem BioAssay
FGF22 binding – shifts melting point of recombinant human FGF22; Q9HCT0; recombinant FGF22 thermal shift, SYPRO orange fluorescence; percent of sucrose octasulfate shift, DMSO zero; activity (Tm shift, normalised), % at 9.99 µM; 340,000 compounds, 1.5% hits; AID 651658;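 active = mean Tm shift, scaled 0 neutral to 100 positive control, at about 1.3% or above, every replicate too, limit read from the data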
Efflux pump inh – blocks antifungal efflux pumps in multiplex yeast assay; S. cerevisiae Candida pump triplex, Nile Red efflux; inhibition, % at 10 µM; 330,000 compounds, 0.44% hits;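 active = plate passing quality check with inhibition over a set limit, or well fluorescence over plate mean plus 4 SD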;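 also: Nile Red retained in pooled yeast measured as flow cytometry median fluorescence; higher means more Nile Red kept so more efflux inhibition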
ARFGAP1 inhibitor – inhibitors of rat ARFGAP1. Arfgap1-stimulated ARF1 GTP hydrolysis, GDP FP detection. inhibition, % at 16.5 µM. 360,000 compounds, 0.26% hits. AID 651572;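 active = inhibition above a per-plate limit, mean inhibition of low control wells plus 3 SD, cut at about 25% in these data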
Target sequence (Q62848 1-136 limits assumed): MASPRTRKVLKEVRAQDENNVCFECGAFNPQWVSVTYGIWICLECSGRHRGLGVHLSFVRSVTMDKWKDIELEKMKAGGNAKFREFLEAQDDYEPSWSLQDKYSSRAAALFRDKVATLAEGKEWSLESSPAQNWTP
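Material: rat Arfgap1 catalytic domain, aa 1-136; also added: human ARF1(Δ1-17)-GTP substrate; compound dosing: one concentration, 16.5 µM, DMSO 1.26%; incubation: GTP hydrolysis reaction 2 h at 25 °C; measured by: Tracer-displacement fluorescence polarization with EDTA stop, 620/688 nm; evaluation: % inhibition from polarization; repeats: one replicate per compound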
Rtt109 HAT inh – blocks Candida albicans Rtt109/Vps75 acetyltransferase activity | AID 540336 | 330,000 compounds, 0.16% hits | purified Rtt109/Vps75, ThioGlo CoA-SH fluorescence, 4 h | inhibition, % at 34.9 µM | Q5AAJ8;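 active = inhibition of at least 50% in every replicate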
Target sequence (Q5AAJ8 whole entry, looked up): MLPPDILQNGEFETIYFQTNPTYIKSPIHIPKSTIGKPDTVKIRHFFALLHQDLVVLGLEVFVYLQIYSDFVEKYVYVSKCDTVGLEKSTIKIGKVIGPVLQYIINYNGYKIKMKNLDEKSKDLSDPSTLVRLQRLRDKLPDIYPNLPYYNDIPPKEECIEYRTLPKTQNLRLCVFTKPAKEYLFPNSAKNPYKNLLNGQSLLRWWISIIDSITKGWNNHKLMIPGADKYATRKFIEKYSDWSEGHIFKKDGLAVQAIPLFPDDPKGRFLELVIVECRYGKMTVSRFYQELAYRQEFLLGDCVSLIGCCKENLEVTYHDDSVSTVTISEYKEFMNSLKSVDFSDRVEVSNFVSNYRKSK
ASAP1 inh – inhibitors of human ASAP1 ArfGAP activity; Q9ULH1; ASAP1-stimulated ARF1 GTP hydrolysis, GDP FP detection; inhibition, % at 16.5 µM; 360,000 compounds, 0.19% hits; AID 624377; in the data active = inhibition above about 25%
Cmpd fluor yeast – counter-screen for efflux pump inhibitors: compound fluorescence; shares compounds with Efflux pump inh; S. cerevisiae AD/pABC3, flow cytometry; fluorescence ratio to DMSO, % at 10 µM; 1,700 compounds, 4% hits; AID 588517;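 active = fluorescence ratio to DMSO above its plate's cutoff, the plate mean ratio plus 5 SD, cut at about 210% in these data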;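 also: unstained yeast with no Nile Red so the signal is compound autofluorescence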
Mdr1 pump inh – inhibitors of Candida albicans Mdr1 efflux pump; inhibition, % at 10 µM; AID 588518; S. cerevisiae AD/CaMDR1, Nile Red efflux, flow cytometry; shares compounds with Efflux pump inh; 1,700 compounds, 1% hits; in the data active = inhibition above about 26%;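 also: higher means more Nile Red retained so more efflux inhibition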
CaCdr2 efflux inh – Candida Cdr2 efflux pump inhibition; shares compounds with Efflux pump inh; Nile Red retention ratio vs DMSO, % at 10 µM; 1,700 compounds, 4% hits; S. cerevisiae AD/CaCDR2, Nile Red retention, flow cytometry; in the data active = Nile Red retention ratio vs DMSO above about 190%;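 also: higher ratio means more blocking of Cdr2 efflux of the dye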
Cdr1 pump inh – inhibitors of Candida albicans Cdr1 efflux pump. shares compounds with Efflux pump inh. S. cerevisiae AD/CaCDR1, Nile Red efflux, flow cytometry. inhibition, % at 10 µM. 1,700 compounds, 1% hits. AID 588522;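 active = inhibition above the screen-wide mean plus twice its standard deviation, cut at about 32% in these data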
Of the large screens only hits and unclear results are named; the others gave an inactive call (follow-up assays come after a bar, where shown). Sampled rows, rich in hits. Any-hit rate of the full collection: about 1.9%.

C/C(=N\NC(=O)c1cc(Cl)ccc1O)c1ccc(Br)s1	Efflux pump inh 7.6 (no result: FGF22 binding) | Cmpd fluor yeast inactive | Mdr1 pump inh inactive | CaCdr2 efflux inh inactive | Cdr1 pump inh inactive
COc1ccc(C)cc1NC(=S)NNC(=O)c1ccccc1Cl	none (no result: FGF22 binding)
COc1ccc(OC)c(-c2csc(NC(=O)CN3C(=O)C4CCCCC4C3=O)n2)c1 (stereo unspecified)	Efflux pump inh 0.4 | Cmpd fluor yeast inactive | Mdr1 pump inh inactive | CaCdr2 efflux inh inactive | Cdr1 pump inh inactive
COc1ccccc1C1CCN(C(=O)c2ccc(C(C)(C)C)cc2)CC1	none
N#C[C@H]1[C@H](c2ccccc2-c2ccc(F)cc2)[C@@H](CO)N1C(=O)Cc1ccccc1	none (no result: Efflux pump inh, ARFGAP1 inhibitor, Rtt109 HAT inh, ASAP1 inh)
O=C(Nc1ccc(C2=NCCN2)cc1)c1ccc(C(=O)Nc2ccc(C3=NCCN3)cc2)c([N+](=O)[O-])c1	Efflux pump inh 1.1, ARFGAP1 inhibitor 27 | Cmpd fluor yeast inactive | Mdr1 pump inh inactive | CaCdr2 efflux inh inactive | Cdr1 pump inh inactive
CCOC(=O)N1CCN(C(=O)COc2cccc3c2CCN(Cc2ccccc2F)C3=O)CC1	Efflux pump inh 2.7 | Cmpd fluor yeast inactive | Mdr1 pump inh inactive | CaCdr2 efflux inh inactive | Cdr1 pump inh inactive
O=C1Nc2cc(C(=O)NCCCN3CCOCC3)ccc2S/C1=C/c1ccccc1F	none
CCCC(=O)Nc1ccc2c(c1)OC[C@@H](C)N(Cc1ccncc1)C[C@@H](C)[C@H](OC)CN(C)C2=O	none (no result: Efflux pump inh, ARFGAP1 inhibitor, Rtt109 HAT inh, ASAP1 inh)
Cc1ccccc1Nc1nnc(-c2ccc(C(=O)NCCO)cc2)c2ccccc12	Efflux pump inh 1.0 | Cmpd fluor yeast inactive | Mdr1 pump inh inactive | CaCdr2 efflux inh inactive | Cdr1 pump inh inactive
CCOC(=O)Cn1c(=O)cc(C)c2ccccc21	none
COc1ccc(CN2C(=O)CN(S(C)(=O)=O)CC2(C)C(=O)NC(C)C)cc1 (stereo unspecified)	none (no result: Efflux pump inh, Rtt109 HAT inh)
CC(C)n1nc(C(=O)NCCCN2CCCC2=O)c2ccccc2c1=O	none
CCCC#Cc1cnc2c(c1)C(=O)N([C@H](C)CO)C[C@@H](C)[C@H](CN(C)C(=O)c1ccccc1)O2	none (no result: Efflux pump inh, ARFGAP1 inhibitor, Rtt109 HAT inh, ASAP1 inh)
CCCN(CCC)C(=O)Cn1c(=O)n(CCCCCC(=O)Nc2ccccc2)c(=O)c2sccc21	Efflux pump inh 18.9 (no result: FGF22 binding) | Cmpd fluor yeast inactive | Mdr1 pump inh inactive | CaCdr2 efflux inh inactive | Cdr1 pump inh inactive
Cc1cc(C)c(C#N)c(SCc2nc3ccccc3c(=O)[nH]2)n1	none
O=C(Nc1ccc(Cl)cc1Cl)c1ccc2c(=O)n3c(nc2c1)CCC3	none
Cc1cnccc1CN(C)C(=O)CC1C(=O)NCCN1CC1CCCCC1 (stereo unspecified)	none
CC(=O)Nc1cccc(NC(=O)c2ccc([N+](=O)[O-])cc2Cl)c1	none
CC(C)Sc1cc(N2CCOCC2)nc(-c2ccccc2)n1	none (no result: FGF22 binding) | Cmpd fluor yeast inactive | Mdr1 pump inh inactive | CaCdr2 efflux inh inactive | Cdr1 pump inh inactive
COc1ccc(CC(=O)OCCc2cc3cc(OC)c(OC)cc3c(=O)o2)cc1	none
CC(C)n1cc(/C=C/c2cc[n+](C)cc2)c2ccccc21	none (no result: Efflux pump inh) | Cmpd fluor yeast 472 | Mdr1 pump inh inactive | CaCdr2 efflux inh inactive | Cdr1 pump inh inactive
CCc1cc2c(-c3ccccc3)cc(=O)oc2c(CN2CCOCC2)c1O	Efflux pump inh 0.8 (no result: FGF22 binding) | Cmpd fluor yeast inactive | Mdr1 pump inh inactive | CaCdr2 efflux inh inactive | Cdr1 pump inh inactive
CNc1nc2[nH]c(=O)c3c(c2s1)OC(N)=C(C#N)C3c1ccccc1 (stereo unspecified)	Efflux pump inh 9.7 (no result: FGF22 binding) | Cmpd fluor yeast inactive | Mdr1 pump inh inactive | CaCdr2 efflux inh inactive | Cdr1 pump inh inactive
